According to ChEMBL document CHEMBL2150846, “Optimization of an ether series of mGlu5 positive allosteric modulators: molecular determinants of MPEP-site interaction crossover” (Bioorg Med Chem Lett, 2012):
Values belong to the molecule of their own block, whether it stands above or below them. Calls of active or inactive are those of the source. The calls are words filed in the database; no cut-off is given here.

How the values were obtained:
[1] = biological target: T1, Metabotropic glutamate receptor 5 (Rattus norvegicus, UniProt P31424); assay: Positive allosteric modulation of rat mGluR5 expressed in human HEK293 cells assessed as calcium mobilization; type: functional, cell-based
How it was run: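 Calcium mobilization in HEK293 cells expressing rat mGlu5, used to obtain functional EC50. pEC50 is the mean of three independent determinations, with coefficient of variation <0.05.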

[2] = biological target: Metabotropic glutamate receptor 5 (Rattus norvegicus) (UniProt P31424); assay: Displacement of [3H]methoxyPEPy from rat mGluR5 expressed in human HEK293 cells at 10 uM after 1 hr by scintillation counter; type: cell-based
How it was run: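 Single-concentration binding to the MPEP site, read as % displacement of [3H]methoxyPEPy at 10 μM test compound. Values are the average of two determinations.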

[3] = biological target: T2, Metabotropic glutamate receptor 5 (Homo sapiens, UniProt P41594); assay: Positive allosteric modulation of human mGlu5 expressed in HEK293 cells relative to glutamate; type: cell-based
Target sequence in this assay (P41594 21-1212 limits assumed): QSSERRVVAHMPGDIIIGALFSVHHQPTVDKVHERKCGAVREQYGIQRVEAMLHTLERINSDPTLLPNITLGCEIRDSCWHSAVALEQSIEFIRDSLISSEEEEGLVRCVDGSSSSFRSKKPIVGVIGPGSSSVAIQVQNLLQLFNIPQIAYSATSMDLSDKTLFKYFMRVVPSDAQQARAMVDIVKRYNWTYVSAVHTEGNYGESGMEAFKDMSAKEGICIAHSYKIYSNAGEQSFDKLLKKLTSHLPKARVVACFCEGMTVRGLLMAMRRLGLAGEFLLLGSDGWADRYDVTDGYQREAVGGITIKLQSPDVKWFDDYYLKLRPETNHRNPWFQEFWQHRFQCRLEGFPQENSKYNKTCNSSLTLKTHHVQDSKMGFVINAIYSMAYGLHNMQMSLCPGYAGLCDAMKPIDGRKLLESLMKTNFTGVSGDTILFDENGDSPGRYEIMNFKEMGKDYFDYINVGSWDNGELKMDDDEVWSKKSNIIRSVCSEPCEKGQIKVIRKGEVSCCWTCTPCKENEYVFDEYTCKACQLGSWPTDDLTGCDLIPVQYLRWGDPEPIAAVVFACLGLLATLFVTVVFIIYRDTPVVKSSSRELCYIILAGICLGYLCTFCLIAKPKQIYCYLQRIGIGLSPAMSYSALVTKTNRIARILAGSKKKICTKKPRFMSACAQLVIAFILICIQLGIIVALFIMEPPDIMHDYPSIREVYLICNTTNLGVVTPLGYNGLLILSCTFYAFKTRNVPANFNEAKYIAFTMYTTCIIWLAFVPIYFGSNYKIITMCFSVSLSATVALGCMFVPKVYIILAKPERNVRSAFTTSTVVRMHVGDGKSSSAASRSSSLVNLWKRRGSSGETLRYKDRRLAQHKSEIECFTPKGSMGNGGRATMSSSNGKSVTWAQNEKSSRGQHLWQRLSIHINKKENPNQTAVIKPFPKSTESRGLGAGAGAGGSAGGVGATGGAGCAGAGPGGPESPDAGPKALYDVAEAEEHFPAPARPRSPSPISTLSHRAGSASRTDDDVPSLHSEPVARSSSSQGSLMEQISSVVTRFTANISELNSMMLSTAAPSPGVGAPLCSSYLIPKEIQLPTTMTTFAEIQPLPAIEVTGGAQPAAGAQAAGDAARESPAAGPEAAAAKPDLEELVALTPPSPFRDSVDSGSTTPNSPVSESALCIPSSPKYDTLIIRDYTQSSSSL

[4] = biological target: T2, Metabotropic glutamate receptor 5; assay: Positive allosteric modulation of human mGluR5 expressed in HEK293 cells assessed as calcium mobilization; type: functional, cell-based
Target sequence in this assay (P41594 whole entry): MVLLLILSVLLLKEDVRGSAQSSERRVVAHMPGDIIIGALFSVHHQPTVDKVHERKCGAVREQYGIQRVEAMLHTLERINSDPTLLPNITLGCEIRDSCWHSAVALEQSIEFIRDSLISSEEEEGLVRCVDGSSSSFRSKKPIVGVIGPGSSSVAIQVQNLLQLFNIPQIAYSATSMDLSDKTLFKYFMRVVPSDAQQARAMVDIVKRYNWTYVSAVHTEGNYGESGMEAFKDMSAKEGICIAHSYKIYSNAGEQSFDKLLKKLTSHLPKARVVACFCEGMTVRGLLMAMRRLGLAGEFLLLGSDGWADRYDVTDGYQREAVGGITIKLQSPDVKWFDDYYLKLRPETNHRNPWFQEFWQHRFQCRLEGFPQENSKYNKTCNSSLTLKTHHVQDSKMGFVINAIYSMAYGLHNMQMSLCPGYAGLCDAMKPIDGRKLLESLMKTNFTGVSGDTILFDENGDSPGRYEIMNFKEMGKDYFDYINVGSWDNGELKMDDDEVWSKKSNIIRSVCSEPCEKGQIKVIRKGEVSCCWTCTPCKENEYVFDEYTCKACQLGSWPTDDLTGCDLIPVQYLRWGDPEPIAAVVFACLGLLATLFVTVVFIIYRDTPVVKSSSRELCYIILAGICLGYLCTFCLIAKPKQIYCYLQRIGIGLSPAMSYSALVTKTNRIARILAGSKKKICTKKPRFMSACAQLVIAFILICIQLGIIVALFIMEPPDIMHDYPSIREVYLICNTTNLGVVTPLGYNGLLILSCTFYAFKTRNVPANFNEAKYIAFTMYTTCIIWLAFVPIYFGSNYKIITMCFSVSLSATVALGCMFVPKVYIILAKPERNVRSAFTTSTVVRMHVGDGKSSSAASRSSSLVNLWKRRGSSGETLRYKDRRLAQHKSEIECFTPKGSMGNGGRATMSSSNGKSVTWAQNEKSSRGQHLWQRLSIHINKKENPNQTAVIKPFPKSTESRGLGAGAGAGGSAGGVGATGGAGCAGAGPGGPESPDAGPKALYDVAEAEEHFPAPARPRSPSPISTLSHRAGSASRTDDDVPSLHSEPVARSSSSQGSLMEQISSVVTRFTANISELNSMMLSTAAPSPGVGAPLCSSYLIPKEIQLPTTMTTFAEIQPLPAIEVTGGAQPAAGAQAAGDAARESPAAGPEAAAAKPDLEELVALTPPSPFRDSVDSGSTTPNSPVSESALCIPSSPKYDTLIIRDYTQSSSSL

[5] = biological target: Metabotropic glutamate receptor 8 (Homo sapiens, UniProt O00222); assay: Positive allosteric modulation of mGluR8
[6] = test system: Metabotropic glutamate receptor 5 (Rattus norvegicus), P31424 [P654F]; assay: Positive allosteric modulation of wild type rat mGlu5 receptor P654F mutant expressed in human HEK293 cells assessed as glutamate concentration response curve at 1 uM; type: cell-based
Brain [7] = assay: Fraction unbound in rat brain; type: ADME, tissue-based
[8] = Plasma protein binding in rat plasma
[9] = Cmax in rat brain at 10 mg/kg, po; type: ADME, organism-based; set-up: dose 10 mg/kg, route oral
How it was run: (§1)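 Rats were dosed orally at 10 mg/kg in 20% β-CD. Snapshot drug levels were taken in portal vein, plasma and brain at 0.5, 1.0, 3.0 and 6.0 h. AUC, brain/plasma ratio, Cmax, Tmax and Vss were derived from these levels.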

[10] = test system: Metabotropic glutamate receptor 5 (Rattus norvegicus), P31424 [T780A]; assay: Positive allosteric modulation of wild type rat mGlu5 receptor T780A mutant expressed in human HEK293 cells assessed as glutamate concentration response curve at 1 uM; type: cell-based
[11] = Plasma protein binding in human plasma
Rattus norvegicus [12] = assay: Antipsychotic activity in rat assessed as reversal of amphetamine-induced hyperlocomotion at 100 mg/kg, po; type: functional, organism-based; set-up: dose 100 mg/kg
How it was run: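 Rats given amphetamine to induce hyperlocomotion received the test agent orally at 100 mg/kg in 20% β-CD vehicle. Reversal of locomotor activity was measured.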

[13] = biological target: Metabotropic glutamate receptor 4 (Homo sapiens, UniProt Q14833); assay: Positive allosteric modulation of mGluR4
[14] = Solubility of the compound in fasted state simulated intestinal fluid; type: physicochemical
[15] = biological target: Metabotropic glutamate receptor 3 (Homo sapiens, UniProt Q14832); assay: Positive allosteric modulation of mGluR3
[16] = biological target: Metabotropic glutamate receptor 5 (Rattus norvegicus) (UniProt P31424); assay: Positive allosteric modulation of rat mGlu5 expressed in human HEK293 cells relative to glutamate; type: cell-based
[17] = biological target: Metabotropic glutamate receptor 1 (Homo sapiens, UniProt Q13255); assay: Positive allosteric modulation of mGluR1
[18] = biological target: T1, Metabotropic glutamate receptor 5; assay: Displacement of [3H]methoxyPEPy from rat mGluR5 expressed in human HEK293 cells after 1 hr by scintillation counter; type: cell-based
[19] = AUC in rat brain at 10 mg/kg, po; type: ADME, organism-based; set-up: dose 10 mg/kg, route oral; how it was run: as §1
Rattus norvegicus [20] = assay: Volume of distribution at steady state in rat at 10 mg/kg, po; type: ADME, organism-based; set-up: dose 10 mg/kg, route oral; details: in vivo; how it was run: as §1
[21] = Drug uptake in rat brain after 90 mins; type: ADME, tissue-based; details: read-out: Drug uptake
[22] = biological target: Metabotropic glutamate receptor 6 (Homo sapiens, UniProt O15303); assay: Positive allosteric modulation of mGluR6
Brain [23] = assay: Tmax in rat brain at 10 mg/kg, po; type: ADME, organism-based; set-up: dose 10 mg/kg, route oral; details: in vivo; how it was run: as §1
[24] = test system: Metabotropic glutamate receptor 5 (Rattus norvegicus), P31424 [A809V]; assay: Positive allosteric modulation of wild type rat mGlu5 receptor A809V mutant expressed in human HEK293 cells assessed as glutamate concentration response curve at 1 uM; type: cell-based
[25] = Terminal half life in rat at 1 mg/kg, iv and 10 mg/kg, po; type: ADME, organism-based; details: in vivo, read-out: beta t1/2 (converted)
How it was run: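 Non-crossover rat PK study with 1 mg/kg IV dosing and 10 mg/kg PO dosing in 20% β-CD. Plasma clearance and terminal half-life were determined.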

[26] = biological target: Metabotropic glutamate receptor 7 (Homo sapiens, UniProt Q14831); assay: Positive allosteric modulation of mGluR7
[27] = biological target: Metabotropic glutamate receptor 2 (Homo sapiens, UniProt Q14416); assay: Positive allosteric modulation of mGluR2
[28] = biological target: Metabotropic glutamate receptor 5 (Rattus norvegicus) (UniProt P31424); assay: Positive allosteric modulation of wild type rat mGlu5 expressed in human HEK293 cells assessed as glutamate concentration response curve at 1 uM; type: cell-based
Brain [29] = assay: Ratio of AUC in rat brain to AUC in rat plasma at 10 mg/kg, po; type: ADME, organism-based; set-up: dose 10 mg/kg, route oral; how it was run: as §1
Plasma = assay: AUC in rat plasma at 10 mg/kg, po; type: ADME, organism-based; set-up: dose 10 mg/kg, route oral; details: in vivo; how it was run: as §1

Sequence of Metabotropic glutamate receptor 5 (Rattus norvegicus) (P31424 21-1203 limits assumed): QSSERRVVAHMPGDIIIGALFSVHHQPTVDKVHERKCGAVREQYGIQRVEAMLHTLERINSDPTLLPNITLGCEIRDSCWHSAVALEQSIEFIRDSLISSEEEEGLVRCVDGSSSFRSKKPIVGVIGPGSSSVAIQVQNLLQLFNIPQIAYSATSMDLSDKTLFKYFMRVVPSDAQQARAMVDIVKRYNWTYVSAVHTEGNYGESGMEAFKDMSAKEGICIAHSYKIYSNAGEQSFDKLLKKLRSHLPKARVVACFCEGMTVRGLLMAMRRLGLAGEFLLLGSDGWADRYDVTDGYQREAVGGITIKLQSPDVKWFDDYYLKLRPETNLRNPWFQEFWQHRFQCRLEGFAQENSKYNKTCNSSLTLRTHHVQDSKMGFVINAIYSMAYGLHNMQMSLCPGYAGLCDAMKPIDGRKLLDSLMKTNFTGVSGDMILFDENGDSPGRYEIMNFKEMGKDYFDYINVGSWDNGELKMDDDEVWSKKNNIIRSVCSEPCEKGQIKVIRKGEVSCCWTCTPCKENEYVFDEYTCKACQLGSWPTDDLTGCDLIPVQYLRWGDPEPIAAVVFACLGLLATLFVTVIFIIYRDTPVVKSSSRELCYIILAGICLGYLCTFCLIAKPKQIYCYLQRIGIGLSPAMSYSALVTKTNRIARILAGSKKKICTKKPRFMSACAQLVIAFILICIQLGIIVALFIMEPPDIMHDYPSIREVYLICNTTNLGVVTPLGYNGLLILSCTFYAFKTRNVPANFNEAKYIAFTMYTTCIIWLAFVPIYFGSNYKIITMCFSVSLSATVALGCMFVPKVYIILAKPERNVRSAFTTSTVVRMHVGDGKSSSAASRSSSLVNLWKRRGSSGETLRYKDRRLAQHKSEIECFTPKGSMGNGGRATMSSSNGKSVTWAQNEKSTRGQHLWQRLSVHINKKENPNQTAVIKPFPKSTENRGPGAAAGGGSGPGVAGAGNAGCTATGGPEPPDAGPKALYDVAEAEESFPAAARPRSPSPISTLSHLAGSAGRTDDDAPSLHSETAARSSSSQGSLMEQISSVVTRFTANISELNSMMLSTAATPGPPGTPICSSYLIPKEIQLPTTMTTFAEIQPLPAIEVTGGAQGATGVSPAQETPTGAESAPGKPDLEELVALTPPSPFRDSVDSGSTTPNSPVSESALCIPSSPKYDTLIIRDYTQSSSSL
T1 sequence (P31424 whole entry): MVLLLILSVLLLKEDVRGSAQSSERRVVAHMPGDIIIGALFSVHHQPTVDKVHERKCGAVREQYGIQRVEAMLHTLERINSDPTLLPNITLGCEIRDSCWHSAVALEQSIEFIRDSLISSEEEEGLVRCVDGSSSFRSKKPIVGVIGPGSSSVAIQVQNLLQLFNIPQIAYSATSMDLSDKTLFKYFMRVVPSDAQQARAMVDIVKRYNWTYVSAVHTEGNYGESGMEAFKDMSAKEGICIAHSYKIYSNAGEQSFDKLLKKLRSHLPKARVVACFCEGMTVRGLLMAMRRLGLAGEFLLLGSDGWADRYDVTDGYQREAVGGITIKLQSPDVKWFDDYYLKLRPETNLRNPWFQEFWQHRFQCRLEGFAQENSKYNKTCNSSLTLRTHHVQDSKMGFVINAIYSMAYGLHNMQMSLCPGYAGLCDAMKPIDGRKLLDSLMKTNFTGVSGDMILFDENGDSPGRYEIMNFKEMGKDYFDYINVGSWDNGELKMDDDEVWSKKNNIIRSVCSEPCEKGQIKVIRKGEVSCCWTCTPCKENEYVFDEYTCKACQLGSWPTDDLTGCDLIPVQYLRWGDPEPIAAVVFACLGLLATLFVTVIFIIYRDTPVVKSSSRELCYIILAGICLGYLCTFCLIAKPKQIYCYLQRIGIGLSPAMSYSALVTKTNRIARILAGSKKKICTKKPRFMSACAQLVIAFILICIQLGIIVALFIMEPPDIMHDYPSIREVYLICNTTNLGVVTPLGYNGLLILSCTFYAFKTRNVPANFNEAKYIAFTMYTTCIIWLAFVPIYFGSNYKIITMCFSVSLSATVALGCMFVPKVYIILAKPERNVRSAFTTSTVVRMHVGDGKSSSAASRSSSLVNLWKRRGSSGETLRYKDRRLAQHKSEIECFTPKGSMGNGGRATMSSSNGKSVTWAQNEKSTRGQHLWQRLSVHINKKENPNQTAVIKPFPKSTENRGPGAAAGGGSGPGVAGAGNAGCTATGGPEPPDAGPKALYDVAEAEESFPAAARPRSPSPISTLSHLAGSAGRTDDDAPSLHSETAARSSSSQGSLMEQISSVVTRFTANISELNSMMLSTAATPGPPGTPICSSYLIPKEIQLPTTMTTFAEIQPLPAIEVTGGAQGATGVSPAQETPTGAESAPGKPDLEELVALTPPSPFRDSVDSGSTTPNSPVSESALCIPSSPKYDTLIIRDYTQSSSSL
Sequence of Metabotropic glutamate receptor 5 (Rattus norvegicus), P31424 [T780A] (P31424 whole entry T780A): as the sequence (P31424 whole entry) above, with T780A counted along it
Sequence of Metabotropic glutamate receptor 5 (Rattus norvegicus), P31424 [P654F] (P31424 whole entry P654F): as the sequence (P31424 whole entry) above, with P654F counted along it
Sequence of Metabotropic glutamate receptor 5 (Rattus norvegicus), P31424 [A809V] (P31424 whole entry A809V): as the sequence (P31424 whole entry) above, with A809V counted along it

Structure (SMILES): CC(C)CCOc1ccc(C(=O)NC2CCCCC2)cn1
- EC50 ([1]; read-out: EC50): 1140 nM

Structure (SMILES): CCCOc1ccc(C(=O)NC2CCCCC2)cn1
- EC50 ([1]; hek293): Not Active

Structure (SMILES): O=C(NC1CCOCC1)c1ccc(OCc2ccccc2)nc1
- EC50 ([1]; read-out: EC50): 3810 nM

Structure (SMILES): O=C(NC1CCCCC1)c1ccc(OCc2ccccc2)nc1
- Activity [2]: 21%
- EC50 ([1]; read-out: EC50): 34 nM

Structure (SMILES): CCCC(C)Oc1ccc(C(=O)NC2CCCCC2)cn1 (stereo unspecified)
- EC50 ([1]; hek293): Not Active

Structure (SMILES): O=C(NC1CCCCC1)c1ccc(OCC2CC2)nc1
- EC50 ([1]; hek293): Not Active

Structure (SMILES): C[C@H](NC(=O)c1ccc(OCc2cccc(F)c2)nc1)C1CCCCC1
- EC50 ([1]; read-out: EC50): 167 nM

Structure (SMILES): O=C(NC1CCCCC1)c1ccc(OCc2cccc(F)c2)nc1
- EC50 ([1]; read-out: EC50): 29 nM

Structure (SMILES): C[C@@H](NC(=O)c1ccc(OCc2cccc(F)c2)nc1)C1CCCCC1
- EC50 ([1]; read-out: EC50): 15 nM

Structure (SMILES): CCCCOc1ccc(C(=O)N(C)c2ccc(F)cc2F)cc1
- EC50 ([1]; hek293): Not Active

Structure (SMILES): CCCCOc1ccc(C(=O)Nc2ncc(F)cc2F)cc1
- Activity [2]: 0%
- EC50 ([1]; read-out: EC50): > 10000 nM

Structure (SMILES): CCCCOc1ccc(C(=O)NC2CCC2)cc1
- Activity [2]: 6.5%
- EC50 ([1]; read-out: EC50): 5170 nM

Structure (SMILES): C[C@@H](NC(=O)c1ccc(OCc2cccc(F)c2)nc1)C(C)(C)C
- EC50 [5]: > 10000 nM
- Activity [6]: inactive
- Fu (Brain [7]): 1%
- PPB [8]: ≥ 0.99
- Cmax [9]: 0.435 µM
- Activity [10]: inactive
- PPB [11]: ≥ 0.99
- Activity (Rattus norvegicus [12]): Active
- EC50 [13]: > 10000 nM
- solubility [14]: < 20 µg/mL
- EC50 [15]: > 10000 nM
- Emax [16]: 83%
- fold change (FC) [16]: 8.2
- EC50 [17]: > 10000 nM
- Ki [18]: 153 nM
- AUC [19]: 1.2 µM·h
- Vdss (Rattus norvegicus [20]): 2.3 L/kg
- concentration at 1.5 h [21]: 7.4 µM
- EC50 [22]: > 10000 nM
- Tmax (Brain [23]): 0.5 h
- Emax [3]: 86%
- fold change (FC) [3]: 10
- Activity [24]: inactive
- half-life [25]: 5 h
- EC50 [26]: > 10000 nM
- EC50 [27]: > 10000 nM
- fold change (FC) [28]: 5
- EC50 [4]: 70 nM
- Ratio AUC (Brain [29]): 0.05
- AUC (Plasma): 23 µM·h

Structure (SMILES): CC(C)(C)NC(=O)c1ccc(OCc2cccc(F)c2)nc1
- EC50 ([1]; read-out: EC50): 136 nM

Structure (SMILES): O=C(NC1CCOCC1)c1ccc(OCc2cccc(F)c2)nc1
- EC50 ([1]; read-out: pEC50 (converted)): 1620 nM

Structure (SMILES): O=C(NC1CCC1)c1ccc(C#Cc2cccc(F)c2)nc1
- Ki [18]: 195 nM
- EC50 ([1]; read-out: EC50): 16 nM

Structure (SMILES): CCCCOc1ccc(C(=O)Nc2ccc(F)cc2F)cc1
- Ki [18]: > 100000 nM
- EC50 ([1]; hek293, read-out: EC50): 33 nM

Structure (SMILES): O=C(NC1CCC1)c1ccc(OCc2ccccc2)nc1
- EC50 ([1]; read-out: EC50): 297 nM

Structure (SMILES): O=C(NC1COC1)c1ccc(OCc2cccc(F)c2)nc1
- EC50 ([1]; hek293): Not Active

Structure (SMILES): O=C(N[C@@H](C1CC1)C(F)(F)F)c1ccc(OCc2cccc(F)c2)nc1
- EC50 ([1]; read-out: EC50): 83 nM
- EC50 ([1]; read-out: pEC50 (converted)): 85.1 nM

Second part, the molecule after the results:

- Activity [2]: 5%
- EC50 ([1]; read-out: EC50): 725 nM
Structure (SMILES): CCCCOc1ccc(C(=O)Nc2ccc(F)cc2F)cn1

- EC50 ([1]; read-out: EC50): 1080 nM
Structure (SMILES): CCC(C)COc1ccc(C(=O)NC2CCCCC2)cn1 (racemic)

- Emax [3]: 70%
- EC50 [4]: 180 nM
Structure (SMILES): C[C@@H](NC(=O)c1ccc(OCc2cccc(F)c2)cc1)C(C)(C)C

- Activity [2]: 12%
- EC50 ([1]; read-out: EC50): 607 nM
Structure (SMILES): CCCCOc1ccc(C(=O)NC2CCCCC2)cc1

- EC50 ([1]; read-out: EC50): 251 nM
Structure (SMILES): O=C(NC1CCCCC1)c1ccc(OCc2ccc(F)cc2)nc1

- Activity [2]: 0%
- EC50 ([1]; read-out: EC50): 446 nM
Structure (SMILES): O=C(NC1CCCCC1)c1ccc(OCC2CCCC2)nc1

- Activity [2]: 9.5%
- EC50 ([1]; read-out: EC50): 1900 nM
Structure (SMILES): CCCCOc1ccc(C(=O)Nc2ccc(F)cn2)cn1

- EC50 ([1]; read-out: EC50): 449 nM
Structure (SMILES): CCCCCOc1ccc(C(=O)NC2CCCCC2)cn1

- Activity [2]: 27%
- EC50 ([1]; read-out: EC50): 2490 nM
Structure (SMILES): CCCCOc1ccc(C(=O)NC2CCCCC2)cn1

- EC50 ([1]; read-out: EC50): 300 nM
Structure (SMILES): O=C(NC1CCC1)c1ccc(OCc2cccc(F)c2)nc1
